This is a sample that favours compounds with a hit; in the whole collection about 2.2% have one here.
NR2E3 ag-1 = activates human photoreceptor nuclear receptor NR2E3 | AID 2300 | inhibition of corepressor binding, % at 4.78 µM | GST-NR2E3/biotin-RetCOR TR-FRET, 1536-well | 320,000 compounds, 0.12% hits;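 active = percent inhibition above the cutoff of mean plus 3 SD of all tested compounds, set per screening campaign, cut at about 20% in these data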;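 also: 0% = DMSO wells and 100% = biotin wells as full block of FRET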
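Format: 1536-well format; test system: GST-NR2E3 and biotin-RetCOR proteins; read-out basis: percent inhibition of TR-FRET ratio; timing: 5 h incubation at 4 °C; detection: time-resolved FRET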
COUP-TFII inh = NR2F2 (human) inhibition, primary screen; HEK293T NGFI-A luciferase reporter, luminescence; inhibition, % at 8.6 µM; 370,000 compounds, 0.7% hits;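 active = inhibition above a per-plate cutoff, mean inhibition of test wells between control levels plus 3 SD, cut at about 38% in these data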;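 also: cells cotransfected with COUP-TFII expression vector driving the NGFI-A reporter; 0% = median of COUP-TF2 test wells and 100% = reporter-only cells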
Target sequence (P24468 whole entry, looked up): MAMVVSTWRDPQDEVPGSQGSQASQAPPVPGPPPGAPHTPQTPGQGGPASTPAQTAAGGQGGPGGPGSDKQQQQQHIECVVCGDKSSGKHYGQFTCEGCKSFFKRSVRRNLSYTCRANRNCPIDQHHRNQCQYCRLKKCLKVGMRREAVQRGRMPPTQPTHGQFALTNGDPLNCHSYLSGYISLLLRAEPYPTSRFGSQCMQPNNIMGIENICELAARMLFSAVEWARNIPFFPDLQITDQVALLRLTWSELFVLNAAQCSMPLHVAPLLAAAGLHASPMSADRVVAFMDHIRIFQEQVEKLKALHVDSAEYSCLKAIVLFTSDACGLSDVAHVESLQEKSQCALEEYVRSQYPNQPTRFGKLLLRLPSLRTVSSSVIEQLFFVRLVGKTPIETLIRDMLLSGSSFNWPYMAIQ
SMARCA2 activ = activators of SMARCA2 function. MG213 cells, MMTV-luciferase reporter, dexamethasone, overnight. activation, % at 9.1 µM. 370,000 compounds, 1% hits. AID 652017; in the data active = activation above about 7.8%;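 also: 0% = vehicle wells and 100% = reference activator wells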
GalR3 antagonist = blocks the human galanin receptor 3; O60755; HEK293 GalR3-CNG cAMP membrane potential fluorescence; galR3 body fused to GalR1 C-terminus; inhibition, % at 3 µM; 360,000 compounds, 0.44% hits; AID 651719;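 active = inhibition above the screen-wide average plus 3 SD, cut at about 13% in these data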;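 also: forskolin and galanin both at EC90 stimulate the cells; cAMP rise reported by CNG channel membrane potential dye signal; 0% = forskolin plus galanin with DMSO and 100% = forskolin alone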
Target sequence (O60755 1-299 limits assumed): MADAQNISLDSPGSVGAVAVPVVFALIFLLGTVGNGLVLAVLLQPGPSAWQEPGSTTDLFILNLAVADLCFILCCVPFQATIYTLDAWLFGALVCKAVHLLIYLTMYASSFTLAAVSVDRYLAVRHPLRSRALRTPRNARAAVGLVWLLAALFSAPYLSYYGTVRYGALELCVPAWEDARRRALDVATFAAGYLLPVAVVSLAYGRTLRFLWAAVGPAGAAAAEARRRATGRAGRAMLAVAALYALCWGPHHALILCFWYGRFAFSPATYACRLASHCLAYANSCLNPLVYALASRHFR
NR2E3 ag-2 = activates human NR2E3 receptor | inhibition of corepressor binding, % at 3.98 µM | 360,000 compounds, 0.35% hits | AID 602229 | Q9Y5X4 | CHO-S Gal4-NCOR/VP16-NR2E3 two-hybrid, luciferase;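 active = inhibition above the mean of all tested compounds plus 3 SD, cut at about 70% in these data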;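 also: 0% = DMSO with NR2E3 transfected cells and 100% = cells lacking NR2E3 construct; higher means lower luciferase signal from less NR2E3 corepressor binding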
NR2E3 ag confirm = NR2E3 agonism confirmed in two-hybrid assay. shares compounds with NR2E3 ag-2. CHO-S mammalian two-hybrid NR2E3-NCOR, luciferase luminescence. inhibition, % at 3.98 µM. 2,300 compounds, 51% hits;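 active = average inhibition above a cutoff equal to the mean inhibition of all tested compounds plus one SD, cut at about 70% in these data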;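 also: 0% = DMSO in NR2E3 cells and 100% = DMSO in cells lacking NR2E3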
GAL4-VP16 luc = counter-screen for NR2E3 agonists: GAL4-VP16 reporter inhibitors; 2,300 compounds, 29% hits; inhibition, % at 3.98 µM; shares compounds with NR2E3 ag-2; AID 624379; CHO-S GAL4-VP16 luciferase reporter, luminescence;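 active = mean inhibition above a cutoff equal to the average over all tested compounds plus one standard deviation, cut at about 70% in these data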;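 also: luciferase from a UAS reporter driven by GAL4-VP16 transactivation; 0% = DMSO with VP16-transfected cells and 100% = DMSO with cells lacking VP16; higher means less reporter light so more repression of VP16 activity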
GalR3 antag conf = confirmation of human galanin receptor 3 antagonists; shares compounds with GalR3 antagonist; HEK293 GalR3 CNG cAMP biosensor, membrane potential fluorescence; galR3 fused to GalR1 carboxy tail; challenged with forskolin and galanin at EC90; inhibition, % at 3 µM; 1,600 compounds, 59% hits; AID 652245;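 active = inhibition above the primary screen's cutoff, the mean inhibition of all screened compounds plus 3 SD, cut at about 13% in these data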;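 also: 0% = forskolin plus galanin and 100% = forskolin alone with DMSO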
HEK-CNG parental = parental cell agonism counter-screen for GalR3 antagonists; shares compounds with GalR3 antagonist; HEK293-CNG parental cells, cAMP membrane potential fluorescence; normalised: DMSO wells 0%, forskolin wells 100%; activation, % at 3 µM; 1,600 compounds, 10% hits; in the data active = activation above about 1.3%
SMARCA2 conf = SMARCA2 activation, confirmation screen; activation, % at 9.1 µM; MG213 cells, MMTV-luciferase with dexamethasone, luminescence, overnight; MG213 cells expressing E1A, Rb sequestered; DMSO wells 0%, reference activator 100%; shares compounds with SMARCA2 activ; 3,500 compounds, 30% hits;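 active = activation above its plate's cutoff, the mean activation of tested wells plus 3 SD, cut at about 7.9% in these data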
GAL4-VP16 Luc = GAL4-VP16 reporter activation counter-screen; shares compounds with SMARCA2 activ; HEK293 GAL4-VP16 pG5luc reporter, luciferase luminescence; scaled: DMSO wells 0%, SAHA wells 100%; activation, % at 9.1 µM; 3,500 compounds, 41% hits; AID 686939;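 active = activation above the solvent-only control well mean plus 3 SD, averaged across control plates, cut at about 5.2% in these data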
VP16 Luc counter = inhibits VP16 reporter, flagging COUP-TFII antagonist hits; shares compounds with COUP-TFII inh; HEK293 Gal4-VP16 luciferase reporter, luminescence; inhibition, % at 8.5 µM; 2,500 compounds, 25% hits; AID 687007; in the data active = inhibition above about 13%
COUP-TFII conf = confirmation of human COUP-TFII (NR2F2) inhibitors | inhibition, % at 8.5 µM | HEK293 NGFI-A luciferase reporter, luminescence | 2,500 compounds, 45% hits | shares compounds with COUP-TFII inh;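 active = mean inhibition over three repeats above a set limit taken from the earlier primary screen, cut at about 38% in these data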;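 also: 100% = cells given the luciferase reporter alone without the COUP-TF2 vector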
The depositor's hits bear a star; · = no result given; ! = not active in a repeat.

SMILES | NR2E3 ag-1 | COUP-TFII inh | SMARCA2 activ | GalR3 antagonist | NR2E3 ag-2 | NR2E3 ag confirm | GAL4-VP16 luc | VP16 Luc counter | COUP-TFII conf | others
Cc1ccccc1-c1cc(C(=O)Nc2sc(C(=O)OC(C)C)c(C)c2C#N)c2ccccc2n1 | -3 | 22 | -2 | 71* | 92* | 100* | 88* | · | · | GalR3 antag conf=100*;HEK-CNG parental=1
COc1ccc2c(c1)CN1CN(Cc3ccccc3)S(=O)(=O)CC21 (centres undefined) | · | 4 | -2 | · | · | · | · | · | ·
COc1cccc(OCc2cc(C(=O)N3CCC(c4ccncc4)CC3)no2)c1 | 0 | 49* | -3 | -2 | 85* | 89* | 80* | -2 | 31
Cc1nc2sc(C(=O)NCc3nccs3)c(N)c2c(C)c1Cl | · | -35 | 1 | · | · | · | · | · | ·
CCOc1cccc(/C=N/NC(=S)Nc2ccccc2[N+](=O)[O-])c1O | 3 | 82* | -6 | -4 | 83* | 53 | 26 | 5 | 67*
Cc1ccc(S(=O)(=O)N2[C@@H](c3ccc(C(C)(C)C)cc3)C(C(=O)O)=CC[C@H]2c2ccc(C(C)C)cc2)cc1 | · | 4 | -5 | -5 | -4 | · | · | · | ·
COc1ccc(NS(=O)(=O)c2ccc3c(c2)OCCO3)cc1OC | 2 | 57* | -7 | 99* | 100* | 84* | 73* | 3 | 40* | GalR3 antag conf=53*;HEK-CNG parental=0
CC(=O)c1cccc(NS(=O)(=O)c2ccc(NC(=O)N3CCCCC3)cc2)c1 | -1 | 56* | -3 | 83* | 68 | 29 | 33 | 14* | 44* | GalR3 antag conf=97*;HEK-CNG parental=0
Cc1ccccc1NC(=O)Cn1nnc(-c2ccncc2)n1 | · | -7 | -4 | · | · | · | · | · | ·
COc1ccc(OC)c(NC(=O)c2ccccc2N(Cc2ccccc2)C(=O)C(C)Cl)c1 (centres undefined) | · | -11 | -1 | · | · | · | · | · | ·
CCOc1cc(CNCCc2ccc(S(N)(=O)=O)cc2)ccc1OCc1ccc(Cl)cc1 | -5 | 14 | 0 | -8 | 52 | 44 | 30 | · | ·
CC(=O)c1c(C)[nH]c(C(=O)C(C)Sc2nnc(NC3CC3)s2)c1C (centres undefined) | 4 | 37* | -2 | -8 | 51 | 44 | 47 | -7 | 12
CCC(NC(=O)Nc1nnc(C(F)(F)F)s1)(C(F)(F)F)C(F)(F)F | 5 | 67* | -5 | 58* | 104* | 97* | 90* | 17* | 60* | GalR3 antag conf=84*;HEK-CNG parental=0
CC(C)CCN1C(=O)COc2ccccc2C1c1nnnn1-c1ccc2c(c1)OCCO2 (centres undefined) | · | 8 | 0 | · | · | · | · | · | ·
CCN1/C(=C/C(C)=C/c2sc3ccccc3[n+]2CC)Sc2ccccc21 | -18 | 72*! | -5 | -5 | 92* | 100* | 95* | 26* | 74*
N#Cc1cc2c(nc1SCC(=O)N1CCOCC1)CCCCC2 | 5 | 53* | -5 | 0 | 73* | 29 | 0 | 55* | 77*
COc1ccc(S(=O)(=O)Nc2ccccn2)cc1 | 2 | -14 | 0 | -5 | -4 | · | · | · | ·
c1ccc2c(c1)OCC(CNc1ncnc3sccc13)O2 (centres undefined) | 2 | 78* | -4 | 97* | 84* | 97* | 87* | -17 | 58* | GalR3 antag conf=105*;HEK-CNG parental=0
C=CCN=c1scc(-c2ccc(F)cc2)n1/N=C/c1ccccn1 | -2 | -28 | 0 | -8 | -104 | · | · | · | ·
CN1CCN(C(=O)c2cccc(-c3cnc4cnc(-c5ccccc5Oc5ccccc5)cn34)c2)CC1 | · | -24 | 9.5* | -10 | 49 | 70* | 20 | · | · | SMARCA2 conf=1;GAL4-VP16 Luc=2
COc1ccc(C(=O)c2sc(NC(C)C)nc2N)cc1OC | 3 | 9 | 1 | -2 | 59 | 37 | 10 | · | ·
O=C(NCc1cccnc1)O[C@H]1CC[C@@]23CCCN2C(=O)CCC[C@H]3C1 | · | -16 | · | · | · | · | · | · | ·
COc1cnc(-c2ccccn2)nc1NC(C)C | -1 | 2 | -1 | -3 | 68 | 38 | -23 | · | ·
CCOC(=O)c1c2c(n(-c3ccc(OC)cc3)c1C)C(=O)C(=O)c1ccccc1-2 | · | · | · | · | 62 | 30 | -16 | · | ·
O=C(N/N=C/c1ccc(OC(F)F)cc1)c1ccc(Br)cc1 | -1 | -18 | -1 | -6 | -22 | · | · | · | ·
SMILES | NR2E3 ag-1 | COUP-TFII inh | SMARCA2 activ | GalR3 antagonist | NR2E3 ag-2 | NR2E3 ag confirm | GAL4-VP16 luc | VP16 Luc counter | COUP-TFII conf | others
CCn1nc(C)c(CNC(=O)c2cc(COc3ccc(F)cc3Cl)on2)c1C | 1 | 41* | -6 | 4 | 51 | 86* | 71* | 9 | 44*
Cc1nn(-c2nc3ccccc3[nH]2)c(=O)c2ccccc12 | 3 | 97* | -9 | -1 | 53 | 65 | 25 | 68* | 90*
O=C(Nc1ccc(F)cc1)c1cc2ccccc2o1 | 2 | -61 | 3 | -10 | -72 | · | · | · | ·
CCC1CCCCN1C(=O)c1cc(COc2ccc3ncccc3c2)on1 (centres undefined) | -4 | 72* | -4 | 71* | 83* | 96* | 87* | 6 | 66* | GalR3 antag conf=112*;HEK-CNG parental=0
COc1ccc(CNS(=O)(=O)c2ccc(-c3cc(C)no3)cc2)cc1 | 5 | 5 | -3 | -11 | 51 | 31 | 34 | · | ·
Nc1[nH]c2cc(C(F)(F)F)ccc2c1C(=O)NC1CCCCC1 | · | 10 | 0 | · | · | · | · | · | ·
Cc1ccc(Cn2cc(CN3[C@H](Cc4ccccc4)COc4cc(Br)ccc4S3(=O)=O)nn2)cc1 | · | -10 | 1 | · | · | · | · | · | ·
Cc1nn(Cc2ccc(C(=O)NC(C)(C)C)o2)c(C)c1Br | -2 | 48* | -4 | -5 | 57 | 61 | 63 | 1 | 34

Screens deposited in PubChem BioAssay by The Scripps Research Institute Molecular Screening Center.
